Results taken from ChEMBL document CHEMBL1124035, “1-Amino-substituted 4-methyl-5H-pyrido[4,3-b]indoles (gamma-carbolines) as tricyclic analogues of ellipticines: a new class of antineoplastic agents” (1988).

Tests used:
[1] = system: Mus musculus; assay: Survivors at day D32 when a dose of 50 mg/kg administered intravenously to C38 adenocarcinoma mice models; 10/10; type: functional; settings: route intravenous
Method in brief: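 Hybrid BDF1 mice, 10 per test, were implanted sc with a standard 3-mm³ fragment of C38 colon adenocarcinoma. Drug was given iv either on D1 alone or on D2 and D9. Animals were followed per NCI (Geran) protocol.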

[2] = system: Mus musculus; assay: In vivo toxicity test on P388 cells at a dose of 100 mg/kg administered intravenously to P388 leukemia mice model; type: functional; settings: route intravenous
Method in brief: (§1)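 Mice (10 per group) were inoculated ip at D0 with 10^6 P388 leukemia cells and given a single iv dose at D1. Read-outs were weight change (g), median survival day, T/C % versus controls and survivors at D30.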

[3] = system: Mus musculus; assay: Weight change in g when a dose of 2.5 mg/kg administered intraperitoneally B16 melanoma infected mice; type: functional; settings: route intraperitoneal
Method in brief: (§2)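 Hybrid BDF1 mice were inoculated ip at D0 with 0.5 mL of B16 melanoma homogenate (1 g tumor in 10 mL physiological serum). Drug was given ip daily on days 1-9, with cis-platinum 0.5 mg/kg as positive control on the same schedule.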

[4] = system: Mus musculus; assay: Survivors at day 30 when a dose of 40 mg/kg to P388 leukemia model; 1/10; type: functional
[5] = system: Mus musculus; assay: Antitumor activity against C38 adenocarcinoma cells at a dose of 75 mg/kg administered intravenously to mice; tumor volume at D32 (T/C); type: functional, MC-38; settings: route intravenous
Method in brief: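 Hybrid BD F1 mice, 10 per group, were implanted sc with a standard 3-mm3 C38 colon adenocarcinoma fragment. Drugs were given iv at the stated doses on D1 or on D2 + D9. Read-out was tumor size in treated versus control mice (T/C) at the day stated.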

[6] = system: Mus musculus; assay: Survivors at day D30 when a dose of 40 mg/kg administered intravenously to L1210 leukemia mice model; 0/10; type: functional; settings: route intravenous
[7] = system: Mus musculus; assay: Median survival day of B16 melanoma infected mice when a dose of 10 mg/kg administered intraperitoneally; type: functional; settings: route intraperitoneal
Method in brief: (§3)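 B16 melanoma in hybrid BD F1 mice. At D0 each mouse was inoculated ip with 0.5 mL of homogenate made from 1 g of tumour in 10 mL of physiological serum. Compounds were given ip daily at the stated doses for 9 days (D1-9), with cis-platinum 0.5 mg/kg under the same schedule as positive control.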

[8] = system: Mus musculus; assay: Weight change in g when a dose of 40 mg/kg intravenous administration to L1210 leukemia mice model; type: functional
Method in brief: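 Mice received 10^5 L1210 leukemia cells ip at D0, then a single iv drug dose at D1. Read-outs were weight change (g), median survival day, T/C % and survivors at D30.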

[9] = system: Mus musculus; assay: Weight change in g when a dose of 10 mg/kg administered intraperitoneally in B-16 melanoma infected mice; type: functional; settings: route intraperitoneal; method in brief: as §2
[10] = system: Mus musculus; assay: Median survival day in P388 leukemia model when a dose of 80 mg/kg administered intraperitoneally; type: functional; settings: route intraperitoneal
Method in brief: (§4)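 P388 leukaemia in CDF1 hybrid mice, 10 per group. At D0, 10^6 viable cells were inoculated ip, followed by a single ip dose of drug in distilled water on D1. Weight change, median survival day, T/C (treated/control median survival × 100) and survivors at D30 were recorded. Controls were 20 mice.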

[11] = system: Mus musculus; assay: Median survival day in B16 melanoma cell line when a dose of 10 mg/kg administered intraperitoneally to mice; type: functional; settings: route intraperitoneal; method in brief: as §3
[12] = system: Mus musculus; assay: Antitumor activity against B16 melanoma cells at a dose of 20 mg/kg administered intraperitoneally to mice; type: functional; settings: route intraperitoneal
Method in brief: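 Hybrid BD F1 mice were inoculated ip at D0 with 0.5 mL of B16 melanoma homogenate (1 g tumor in 10 mL physiological serum). Drugs were given ip daily D1-9. Cisplatin 0.5 mg/kg was the positive control under the same schedule.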

[13] = system: Mus musculus; assay: Antitumor activity against P388 cells at a dose of 40 mg/kg administered intraperitoneally P388 Leukemia model; type: functional; settings: route intraperitoneal
Method in brief: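 Mice were inoculated ip with 10^6 P388 leukemia cells at D0, then given a single ip drug dose on D1. Weight change was recorded. T/C % = median survival day of treated / controls × 100; survivors counted at D30; 10 mice per dose group, 20 controls.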

[14] = system: Mus musculus; assay: Survivors at day 30 when a dose of 80 mg/kg to P388 leukemia model; 0/10; type: functional
[15] = system: Mus musculus; assay: Median survival day in B16 melanoma cell line when a dose of 2.5 mg/kg administered intraperitoneally to mice; type: functional; settings: route intraperitoneal; method in brief: as §3
[16] = system: Mus musculus; assay: Survivors at day 60 when a dose of 30 mg/kg to B16 melanoma infected mice; 0/10; type: functional
[17] = system: Mus musculus; assay: Median survival day in B16 melanoma cell line when a dose of 20 mg/kg administered intraperitoneally to mice; type: functional; settings: route intraperitoneal; method in brief: as §3
[18] = system: Mus musculus; assay: Median survival day in P388 cell line when a dose of 100 mg/kg administered intravenously to mice; type: functional; settings: route intravenous
Method in brief: (§5)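 P388 leukaemia in CDF1 hybrid mice, 10 per group. At D0, 10^6 viable cells were inoculated ip, followed by a single iv dose on D1. Weight change, median survival day, T/C (treated/control median survival × 100) and survivors at D30 were recorded.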

[19] = system: Mus musculus; assay: Survivors at day 30 when a dose of 100 mg/kg administered intravenously to P388 (iv) to L1210 leukemia mice model; type: functional
[20] = system: Mus musculus; assay: In vivo toxicity test on P388 cells at a dose of 100 mg/kg administered intravenously to mice; type: functional; settings: route intravenous; method in brief: as §1
[21] = system: Mus musculus; assay: Survivors at day 30 when a dose of 10 mg/kg administered to P388 leukemia infected when tested in 10 mice; type: functional; method in brief: as §4
[22] = system: Mus musculus; assay: Weight change in g when a dose of 5 mg/kg administered intraperitoneally to B16 melanoma infected mice; type: functional; settings: route intraperitoneal; method in brief: as §2
[23] = system: Mus musculus; assay: […] in C38 adenocarcinoma cell line when a dose of 25 mg/kg administered intravenously in mice; type: functional, MC-38; settings: route intravenous
Method in brief: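 C38 colon adenocarcinoma in hybrid BD F1 mice, 10 per test. A standard 3-mm³ tumour fragment was implanted sc. Drugs were given iv at the stated doses on D1 or on D2 + D9, following the Geran et al. NCI protocol.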

[24] = system: Mus musculus; assay: Median survival day in P388 cell line when a dose of 50 mg/kg administered intravenously to mice; type: functional; settings: route intravenous; method in brief: as §5
[25] = system: Mus musculus; assay: Median tumoral volume in C38 adenocarcinoma model when a dose of 50 mg/kg administered intravenously on D1 to mice; type: functional; settings: route intravenous
Method in brief: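 Geran protocol in hybrid BDF1 mice, 10 per test, implanted sc with a standard 3-mm³ fragment of C38 colon adenocarcinoma. Drug was given iv at the stated doses on D1, or on D2 + D9, and tumor growth was followed.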

[26] = system: Mus musculus; assay: Weight change in g at a dose of 50 mg/kg intravenous administration to P388 leukemia model; type: functional; method in brief: as §1
[27] = system: Mus musculus; assay: Survivors at day 60 when a dose of 1.25 mg/kg to B16 melanoma infected when tested in 10 mice; type: functional
[28] = system: Mus musculus; assay: Antitumor activity against P388 leukemia in mice at a dose of 1.5 mg/kg administered intraperitoneally for 5 days; type: functional; settings: route intraperitoneal
Method in brief: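 CDF1 hybrid male or female mice, 10 per group, were inoculated ip with 10^6 viable P388 cells on day 0. Drugs in distilled water were given ip (0.1 mL/10 g body weight) daily D1-5. Vehicle, 5-fluorouracil and BD 84 were given the same way. T/C = median survival day of treated / controls × 100; T/C > 128% was significant; cures counted at D60.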

For `CCN(CC)CCCNc1ncc(C)c2c1c1cc(O)ccc1n2C`, the Survivors [1] was 10, the T/C [2] was 223% and the Weight change [3] was 0.6 g. The Survivors [4] was 1, the Tumor volume [5] was 13% and the Survivors [6] was 0. The Median survival day [7] was 19.3 and the Weight change [8] was -0.2 g.

Work on `CCN(CC)CCCNc1[nH]cc(C)c2nc3ccc(O)cc3c1-2` yielded a Weight change [9] of 1.6 g, a Median survival day [10] of 2.3 and a Median survival day [11] of 56.25. For the same compound, the T/C [12] was 211%, the T/C [13] was 136% and the Survivors [14] was 0. The Median survival day [15] was 34, the Survivors [16] was 0 and the Median survival day [17] was 58.

`Cc1cnc(NCCCN(C)C)c2c3cc(O)ccc3n(C)c12` gave a Median survival day [18] of 25.75, a Survivors [19] of 4 and a T/C [20] of 236%. For the same compound, the Survivors [21] was 1, the Weight change [22] was -0.2 g and the Median tumoral volume [23] was 0 cm*3. For the same compound, the Median survival day [24] was 17.75, the Median tumoral volume [25] was 2.73 cm*3 and the Weight change [26] was 0.5 g. The Survivors [27] was 0 and the T/C [28] was 164%.
